This is a sample that favours compounds with a hit; in the whole collection about 1.9% have one here.
CTSL1 counter = Fasciola hepatica cathepsin L1 inhibitors, primary screen, counter-screen for PFM18AAP inhibitor project, biochemical, QFRET, fluorogenic peptide substrate | actives 0.49% (n = 300,000) | recombinant F. hepatica cathepsin L1, Z-Leu-Arg-MCA fluorescence | inhibition, % at 5.96 µM;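 active = inhibition above the mean of all tested compounds plus 3 SD, set per screening campaign, cut at about 17% in these data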;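 note: 0% = plate median of test compound wells and 100% = 1 µM Z-Phe-Ala-diazomethylketone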
T cell HTS = modulators of CD8 T cell-vesicle binding, primary screen, mouse 2C CD8+ T cells, flow cytometry; 2C CD8+ T cell-vesicle binding; stronger effect = lower value; response (vesicle binding), % at 7 µM; actives 0.068% (n = 330,000); AID 2052, 2009;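 active = response, share of CD8 T cells binding vesicles, and their 90th percentile fluorescence all below set limits, cut at about 80% in these data, passing the limit was not always enough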;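 note: values below 100% mean blocked vesicle binding to the CD8+ T cells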
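System: murine 2C transgenic CD8+ T lymphocytes; also added: QL9-loaded Drosophila micro-vesicles; times: binding 1.5 h at 37 °C; measured by: flow cytometry, PE anti-B7-1 (FL2) versus Alexa647 anti-CD8 (FL8), PFA-fixed; control set: Peptide-free naked vesicles (low) and QL9 vesicles with 0.7% DMSO vehicle (high)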
p-CIP stab down = p/CIP-EGFP fusion destabilizers, primary screen, fluorescence, F442A cells | actives 0.01% (n = 290,000) | Q05BA5 | decrease of EGFP signal, % at 10 µM | AID 1984, 2009 | 16 h;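 active = EGFP signal decrease of at least 30% at 10 µM or well 3 SD below plate mean, unless failing retest; inactive = the rest, including hits failing retest or dose response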
Target sequence (Q05BA5 1-1403): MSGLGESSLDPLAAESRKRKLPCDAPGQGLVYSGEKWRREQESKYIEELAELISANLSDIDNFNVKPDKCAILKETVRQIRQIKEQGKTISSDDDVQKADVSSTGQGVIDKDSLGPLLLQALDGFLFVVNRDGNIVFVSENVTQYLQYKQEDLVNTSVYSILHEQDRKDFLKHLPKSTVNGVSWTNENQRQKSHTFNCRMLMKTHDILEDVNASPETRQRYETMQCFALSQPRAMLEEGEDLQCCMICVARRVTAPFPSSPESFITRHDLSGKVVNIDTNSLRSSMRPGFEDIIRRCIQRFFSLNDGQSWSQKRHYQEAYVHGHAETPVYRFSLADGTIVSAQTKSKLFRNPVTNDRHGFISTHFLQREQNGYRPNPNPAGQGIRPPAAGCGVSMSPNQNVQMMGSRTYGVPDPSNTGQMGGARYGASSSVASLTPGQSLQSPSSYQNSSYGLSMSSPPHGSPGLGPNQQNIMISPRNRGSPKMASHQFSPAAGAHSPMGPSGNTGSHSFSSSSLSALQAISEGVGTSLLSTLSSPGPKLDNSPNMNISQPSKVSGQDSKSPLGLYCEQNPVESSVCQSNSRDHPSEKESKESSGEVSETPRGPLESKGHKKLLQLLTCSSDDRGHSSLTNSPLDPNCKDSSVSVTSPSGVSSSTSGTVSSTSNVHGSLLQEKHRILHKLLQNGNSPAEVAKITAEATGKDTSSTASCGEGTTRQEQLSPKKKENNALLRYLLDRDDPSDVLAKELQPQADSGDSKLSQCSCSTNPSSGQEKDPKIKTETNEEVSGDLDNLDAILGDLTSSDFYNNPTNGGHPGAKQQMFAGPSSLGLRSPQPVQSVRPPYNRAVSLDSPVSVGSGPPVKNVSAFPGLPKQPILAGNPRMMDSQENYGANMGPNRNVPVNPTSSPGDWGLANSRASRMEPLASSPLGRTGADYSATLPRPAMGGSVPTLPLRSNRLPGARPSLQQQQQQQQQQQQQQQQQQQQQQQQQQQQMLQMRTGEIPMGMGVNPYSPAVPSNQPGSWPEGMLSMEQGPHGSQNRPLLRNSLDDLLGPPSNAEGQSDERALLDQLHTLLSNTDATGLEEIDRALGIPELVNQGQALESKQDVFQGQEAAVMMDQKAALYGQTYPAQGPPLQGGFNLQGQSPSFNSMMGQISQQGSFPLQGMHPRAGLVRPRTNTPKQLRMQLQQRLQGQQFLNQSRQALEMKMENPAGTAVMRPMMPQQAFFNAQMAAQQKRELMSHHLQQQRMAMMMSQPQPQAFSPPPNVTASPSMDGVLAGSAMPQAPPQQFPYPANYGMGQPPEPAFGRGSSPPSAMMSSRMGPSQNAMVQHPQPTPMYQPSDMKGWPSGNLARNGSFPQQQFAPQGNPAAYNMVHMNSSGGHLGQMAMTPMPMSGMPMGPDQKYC
VIM-2 inh = VIM-2 metallo-beta-lactamase inhibitors, primary screen, biochemical, epi-absorbance readout, Pseudomonas aeruginosa enzyme | purified VIM-2, nitrocefin hydrolysis, epi-absorbance fluorescence | AID 1527, 2009 | actives 0.89% (n = 290,000) | inhibition, % at 5.6 µM;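 active = inhibition above the mean of all tested compounds plus 3 SD, cutoff set per screening run, cut at about 7.5% in these data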;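 note: red hydrolysis product quenches plate fluorescence so inhibitors raise well fluorescence; 0% = enzyme with DMSO and 100% = DMSO without enzyme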
SUMO HTRF inh = inhibitors of in vitro SUMOylation cascade, primary screen, biochemical, HTRF, uHTS; SUMO-conjugating enzyme UBC9 (Homo sapiens), P63279; inhibition, % at 35 µM; AID 2006, 2009; HTRF SUMOylation assay, SAE1/SAE2 + UBC9; actives 0.36% (n = 290,000); in the data active = inhibition above about 50%, passing the limit was not always enough; inconclusive = no clear call, values can overlap the other calls
IMP-1 inhibitor = IMP-1 metallo-beta-lactamase inhibitors, primary screen, biochemical, epi-absorbance readout, Pseudomonas aeruginosa enzyme | metallo-beta-lactamase IMP-1 (Pseudomonas aeruginosa) | inhibition, % at 5.6 µM | purified IMP-1, nitrocefin hydrolysis, epi-absorbance fluorescence | actives 0.45% (n = 290,000);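 active = inhibition above the mean plus 3 SD of all compounds in the same screening run, cut at about 4.5% in these data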;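 note: 0% = IMP-1 with DMSO and 100% = DMSO wells lacking enzyme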
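system = purified recombinant IMP-1 beta-lactamase | amount = 0.2 nM IMP-1, as dispensed | medium = HEPES buffer pH 7.1 with ZnSO4 and Brij 35 | times = 25 °C, 15 min preincubation, 25 min reaction | detection = plate fluorescence quenching by hydrolysis product, ex 480/em 530 nm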
Starred values were filed as active, the others as inactive; ! = not confirmed by another sample.

C[C@@H]1O[C@@H](O[C@@H]2C=C3CCC4C(CC[C@]5(C)[C@@H](c6ccc(=O)oc6)CC[C@]45O)[C@@]3(C)CC2)[C@H](O)[C@H](O)[C@H]1O (stereo partly drawn) was read as CTSL1 counter 25* and T cell HTS 156.
Screening COC(=O)C1=C(c2cccc(C#N)c2)C[C@@H]2CC[C@H]1N2C(=O)N1CCCCC1 returned T cell HTS 51.
`O=C(c1cccn2c(=O)c3ccc(Cl)cc3nc12)N1CCC2(CC1)OCCO2` gave CTSL1 counter 1, T cell HTS 853, p-CIP stab down -1, VIM-2 inh 0, SUMO HTRF inh 58* and IMP-1 inhibitor -2.
For C[C@]12CC[C@H](O)C[C@H]1CC[C@@H]1[C@@H]2CC[C@]2(C)C(=O)CC[C@@H]12 the results were T cell HTS 352.
`Cc1ccc(NC(=O)CN2C(=O)CN=C(c3ccccc3)c3cc(Cl)ccc32)cc1` gave CTSL1 counter 1, T cell HTS 273, p-CIP stab down -23, VIM-2 inh -2, SUMO HTRF inh -1 and IMP-1 inhibitor -2.
COc1ccc2c3c1OC1C(=O)CC[C@@]4(O)[C@@H](C2)N(CC2CC2)CC[C@]314 (stereo partly drawn) was read as T cell HTS 219.
`CN(C)c1ccc(NC(=O)CN2C(=O)CN=C(c3ccccc3)c3cc(Cl)ccc32)cc1` gave CTSL1 counter 5, T cell HTS 413, p-CIP stab down 2, VIM-2 inh -2, SUMO HTRF inh -19 and IMP-1 inhibitor 4.5*.
Screening O=C(O)c1cccc2c1NC(C(=O)O)C1CC(Sc3ccccc3[N+](=O)[O-])C(Cl)C21 (stereo not drawn) returned CTSL1 counter -1, T cell HTS 579, p-CIP stab down -11, VIM-2 inh 2, SUMO HTRF inh inconclusive and IMP-1 inhibitor 5.2*.
O=C(O)c1cccc(N=Nc2c(O)[nH]c(=O)[nH]c2=O)c1 was read as CTSL1 counter 2, T cell HTS 47*, p-CIP stab down -7, VIM-2 inh -3, SUMO HTRF inh 3 and IMP-1 inhibitor -3.
Screening CCN(CC)C(=O)c1ccc(NC(=O)COc2ccc(-c3nn(C)c(=O)c4ccccc34)cc2)cc1 returned CTSL1 counter 2, T cell HTS 192, p-CIP stab down -13, VIM-2 inh 9.0*, SUMO HTRF inh 4 and IMP-1 inhibitor -2.
For Cc1ccc(S(=O)(=O)N2CC2(C)CCl)cc1 (stereo not drawn) the results were CTSL1 counter 20*, T cell HTS 398, p-CIP stab down -20, VIM-2 inh -2, SUMO HTRF inh 8 and IMP-1 inhibitor -2.
`CC(C)[C@@]1(NC(=O)[C@@H]2C=C3c4cccc5[nH]cc(c45)C[C@H]3N(C)C2)O[C@@]2(O)[C@@H]3CCCN3C(=O)[C@H](Cc3ccccc3)N2C1=O` gave p-CIP stab down -14, VIM-2 inh 2, SUMO HTRF inh 31 and IMP-1 inhibitor 0.
For C[n+]1ccc(-c2cc[n+](C)cc2)cc1 the results were CTSL1 counter 16 and T cell HTS 442.
For Cc1cc(OCC(=O)NCC(O)c2ccccc2)c2c3c(c(=O)oc2c1)CCCC3 (stereo not drawn) the results were CTSL1 counter 1, T cell HTS 305, p-CIP stab down 2, VIM-2 inh 2, SUMO HTRF inh 10 and IMP-1 inhibitor -4.
For Cc1ccc(S(=O)(=O)N[C@@H](CCCCN)C(=O)CCl)cc1 the results were CTSL1 counter 85* and T cell HTS 520.
Screening CCOC(=O)C(NC(=O)CCl)(Nc1ccc(C(O)(C(=O)OCC)C(F)(F)F)cc1)C(F)(F)F (stereo not drawn) returned CTSL1 counter 35*, T cell HTS 592, p-CIP stab down -5, VIM-2 inh -3, SUMO HTRF inh 4 and IMP-1 inhibitor -4.
`CCOC(=O)Cn1cc([N+](=O)[O-])nc1[N+](=O)[O-]` gave CTSL1 counter 18*, T cell HTS 185, p-CIP stab down -7, VIM-2 inh 0, SUMO HTRF inh -5 and IMP-1 inhibitor -3.
For O=C(c1cccn2c(=O)c3cc(Br)ccc3nc12)N1CCC2(CC1)OCCO2 the results were CTSL1 counter 1, T cell HTS 416, p-CIP stab down 12, VIM-2 inh -4, SUMO HTRF inh 50 and IMP-1 inhibitor -4.
For Cc1ccc(S(=O)(=O)NCCC(=O)Nc2ccc(Cl)cc2C(=O)c2ccccc2)cc1 the results were CTSL1 counter 0, T cell HTS 320, p-CIP stab down -6, VIM-2 inh -3, SUMO HTRF inh -22 and IMP-1 inhibitor -3.
O=C(c1ccccc1)c1ccc(N=Nc2c(O)[nH]c(=O)[nH]c2=O)cc1 was read as CTSL1 counter 4, T cell HTS 160, p-CIP stab down -6, VIM-2 inh -2, SUMO HTRF inh 4 and IMP-1 inhibitor -3.
Clc1ccc(COC(Cn2ccnc2)c2ccc(Cl)cc2Cl)c(Cl)c1 (stereo not drawn) was read as CTSL1 counter 7, T cell HTS 0.0*!, p-CIP stab down 4, VIM-2 inh -4, SUMO HTRF inh 8 and IMP-1 inhibitor -4.
Screening C#C[C@]1(O)[C@H](O)CC2C3CC[C@H]4C[C@@H](O)CC[C@]4(C)C3CC[C@@]21C (stereo partly drawn) returned T cell HTS 622.
`C[C@@H]1O[C@@H](O[C@@H]2C=C3CC[C@@H]4C(CC[C@]5(C)[C@@H](c6ccc(=O)oc6)CC[C@]45O)[C@@]3(C)CC2)[C@H](O)[C@H](O)[C@H]1O` (stereo partly drawn) gave T cell HTS 46.
For COC(=O)C(C)Oc1cc(C)cc2oc(=O)c3c(c12)CCCC3 (stereo not drawn) the results were CTSL1 counter 1, T cell HTS 221, p-CIP stab down -2, VIM-2 inh 9.9*, SUMO HTRF inh 24 and IMP-1 inhibitor -2.
Screening CCOC(=O)C(NC(=O)CC)(Nc1ccc(C(O)(C(=O)OCC)C(F)(F)F)cc1C)C(F)(F)F (stereo not drawn) returned CTSL1 counter 0, T cell HTS 439, p-CIP stab down -24, VIM-2 inh -1, SUMO HTRF inh -7 and IMP-1 inhibitor -3.
CCN(CC)CCCNC(=O)c1c(O)c2ccccc2n(Cc2ccccc2)c1=O was read as CTSL1 counter 2, T cell HTS 250, p-CIP stab down 2, VIM-2 inh 12*, SUMO HTRF inh -4 and IMP-1 inhibitor -3.
Screening Cc1ccnc(-n2c(C)cc(C=C3C(=O)N(C)C(=S)N(C)C3=O)c2C)c1 returned CTSL1 counter -1, T cell HTS 152, p-CIP stab down -4, VIM-2 inh 1, SUMO HTRF inh 41 and IMP-1 inhibitor 4.
`COC(=O)C1=C(c2ccc(F)cc2F)C[C@@H]2CC[C@H]1N2C(=O)N1CCC(O)CC1` gave T cell HTS 476.
